Experimental data taken from ChEMBL document CHEMBL3868583, “6-Aryl substituted 4-(4-cyanomethyl) phenylamino quinazolines as a new class of isoform-selective PI3K-alpha inhibitors” (Eur J Med Chem, 2016).

Legend:
[1] = Downregulation of PI3Kbeta expression in human PC3 cells at 30 uM by Western blot analysis; format: functional, cell-based; conditions: PC-3
Outline: (§1)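 MCF-7 or PC-3 cells (2 × 10^6) treated with compound, lysed (1 × 10^6 cells) in cold NP-40 buffer with protease inhibitors 30 min on ice, 12,000 g 10 min 4 °C. 50 µg protein per lane on SDS-PAGE, PVDF transfer, 5% milk block, primary antibody 2 h, HRP secondary 1 h, ECL on film; β-actin internal control.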

[2] = system: PC-3; experiment: Induction of cell cycle arrest in human PC3 cells assessed as accumulation at S phase at 20 uM after 24 hrs by propidium iodide-staining based FACS analysis (reference value: 44 %); format: functional
Outline: (§2)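 MCF-7 or PC-3 cells treated at indicated concentrations for 24 h, pelleted, PBS-washed, fixed in ice-cold 70% ethanol overnight at 4 °C. RNase 0.2 mg/mL 1 h at 37 °C, propidium iodide 10 µg/mL 30 min dark. 10,000 events (FL2-A vs FL2-W) by flow cytometry; fractions in apoptosis/sub-G1, G1, S, G2-M.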

[3] = system: PC-3; experiment: Induction of cell cycle arrest in human PC3 cells assessed as accumulation at G1 phase at 30 uM after 24 hrs by propidium iodide-staining based FACS analysis (reference value: 39 %); format: functional; outline: as §2
[4] = system: PC-3; experiment: Induction of apoptosis in human PC3 cells assessed as loss of mitochondrial membrane potential at 30 uM after 24 hrs by rhodamine-123-staining based FACS analysis (reference value: 5 % ); format: functional
Outline: (§3)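 Cells (MCF-7 or PC-3) exposed to indicated concentrations for 24 h; rhodamine-123 (5 µM) added 1 h before end. Cells collected, PBS-washed; fluorescence of 10,000 events read in FL-1 by flow cytometry, loss of mitochondrial potential scored as decreased intensity.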

[5] = system: Mus musculus; experiment: Toxicity in Swiss mouse implanted with Swiss mouse EAC cells assessed as mortality at 70 mg/kg, ip administered for 1 to 9 days measured on day 12; format: organism-based, Ehrlich; conditions: in vivo
Outline: (§4)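 1×10^7 EAC cells injected intraperitoneally into Swiss mice on day 0. Mice randomized next day: treated groups n=7, saline control n=10 (0.2 ml i.p.). Dosing i.p. days 1–9. Sacrifice on day 12; ascitic fluid collected from the peritoneal cavity. % tumor growth inhibition from total tumor cell count versus control. Body weight and mortality tracked.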

[6] = system: PC-3; experiment: Induction of cell cycle arrest in human PC3 cells assessed as apoptotic cells at 20 uM after 24 hrs by propidium iodide-staining based FACS analysis (reference value: 2 %); format: functional
Outline: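 PC-3 cells exposed 24 h at indicated concentrations, pelleted, fixed overnight in ice-cold 70% ethanol at 4 °C, RNase 0.2 mg/mL at 37 °C 1 h, propidium iodide 10 µg/mL 30 min in dark; 10,000 events acquired (FL2-A vs FL2-W); DNA histograms modelled for apoptotic (sub-G1), G1, S and G2-M fractions.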

[7] = Cytotoxicity against human PC3 cells assessed as cell growth inhibition after 12 hrs by MTT assay; format: functional; conditions: PC-3, 12 h
[8] = Cytotoxicity against human PC3 cells assessed as cell growth inhibition after 24 hrs by MTT assay; format: functional; conditions: PC-3, 24 h
[9] = system: PC-3; experiment: Induction of apoptosis in human PC3 cells assessed as loss of mitochondrial membrane potential at 10 uM after 24 hrs by rhodamine-123-staining based FACS analysis (reference value: 5 % ); format: functional; outline: as §3
[10] = system: Mus musculus; experiment: Toxicity in Swiss mouse implanted with Swiss mouse EAC cells assessed as body weight at 70 mg/kg, ip administered for 1 to 9 days measured on day 1 (reference value: 22.8 g); format: organism-based, Ehrlich; conditions: in vivo
[11] = Anticancer activity against Swiss mouse EAT cells implanted in Swiss mouse assessed as tumor growth inhibition at 15 mg/kg, ip administered for 1 to 9 days measured on day 13 relative to control; format: functional; conditions: read-out: TGI
Outline: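 Solid tumor: 1 × 10^7 EAC cells (harvested from 8-10 day ascitic Swiss mice) injected intramuscularly into right thigh of male Swiss mice, day 0; randomized next day (n=7 treated, 10 control). Dosing i.p. days 1-9; saline 0.2 ml control, 5-FU 22 mg/kg reference.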

[12] = molecular target: Phosphatidylinositol 4,5-bisphosphate 3-kinase catalytic subunit alpha isoform (Homo sapiens, UniProt P42336); conditions: MCF7, 30 uM
[13] = system: Mus musculus; experiment: Toxicity in Swiss mouse implanted with Swiss mouse EAC cells assessed as body weight at 25 mg/kg, ip administered for 1 to 9 days measured on day 12 (reference value: 28.4 g); format: organism-based, Ehrlich; conditions: in vivo
[14] = system: Mus musculus; experiment: Toxicity in Swiss mouse implanted with Swiss mouse EAC cells assessed as mortality at 25 mg/kg, ip administered for 1 to 9 days measured on day 12; format: organism-based, Ehrlich; conditions: in vivo; outline: as §4
[15] = Downregulation of PI3Kgamma expression in human MCF7 cells at 30 uM by Western blot analysis; format: functional, cell-based; outline: as §1
[16] = system: Mus musculus; experiment: Toxicity in Swiss mouse implanted with Swiss mouse EAC cells assessed as body weight at 25 mg/kg, ip administered for 1 to 9 days measured on day 1 (reference value: 22.8 g); format: organism-based, Ehrlich; conditions: in vivo
[17] = system: MCF7; experiment: Induction of cell cycle arrest in human MCF7 cells assessed as accumulation at S phase at 30 uM after 24 hrs by propidium iodide-staining based FACS analysis (reference value: 30 %); format: functional; outline: as §2
[18] = system: Mus musculus; experiment: Toxicity in Swiss mouse implanted with Swiss mouse EAT cells assessed as mortality at 25 mg/kg, ip administered for 1 to 9 days measured on day 9 and 13; format: organism-based; conditions: in vivo
Outline: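 EAC cells harvested from 8–10-day ascitic Swiss mice; 1×10^7 cells injected intramuscularly into right thigh of Swiss male mice on day 0. Randomized next day: treated n=7, saline control n=10 (0.2 ml i.p.). Dosing i.p. days 1–9. […] Body weight and mortality tracked.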

[19] = system: MCF7; experiment: Induction of apoptosis in human MCF7 cells assessed as loss of mitochondrial membrane potential at 20 uM after 24 hrs by rhodamine-123-staining based FACS analysis (reference value: 7 % ); format: functional; outline: as §3
[20] = system: MCF7; experiment: Induction of cell cycle arrest in human MCF7 cells assessed as apoptotic cells at 10 uM after 24 hrs by propidium iodide-staining based FACS analysis (reference value: 8 %); format: functional; outline: as §2
[21] = system: MCF7; experiment: Induction of cell cycle arrest in human MCF7 cells assessed as accumulation at G1 phase at 20 uM after 24 hrs by propidium iodide-staining based FACS analysis (reference value: 50 %); format: functional; outline: as §2
[22] = system: Mus musculus; experiment: Toxicity in Swiss mouse implanted with Swiss mouse EAT cells assessed as body weight at 25 mg/kg, ip administered for 1 to 9 days measured on day 5 (reference value: 22.6 g); format: organism-based; conditions: in vivo
[23] = system: MCF7; experiment: Induction of cell cycle arrest in human MCF7 cells assessed as accumulation at S phase at 10 uM after 24 hrs by propidium iodide-staining based FACS analysis (reference value: 30 %); format: functional; outline: as §2
[24] = system: Mus musculus; experiment: Toxicity in Swiss mouse implanted with Swiss mouse EAT cells assessed as body weight at 25 mg/kg, ip administered for 1 to 9 days measured on day 9 (reference value: 22.8 g); format: organism-based; conditions: in vivo
[25] = system: MCF7; experiment: Induction of cell cycle arrest in human MCF7 cells assessed as accumulation at G2 phase at 20 uM after 24 hrs by propidium iodide-staining based FACS analysis (reference value: 20 %); format: functional; outline: as §2

Chain of Phosphatidylinositol 4,5-bisphosphate 3-kinase catalytic subunit alpha isoform (P42336 whole entry, canonical isoform): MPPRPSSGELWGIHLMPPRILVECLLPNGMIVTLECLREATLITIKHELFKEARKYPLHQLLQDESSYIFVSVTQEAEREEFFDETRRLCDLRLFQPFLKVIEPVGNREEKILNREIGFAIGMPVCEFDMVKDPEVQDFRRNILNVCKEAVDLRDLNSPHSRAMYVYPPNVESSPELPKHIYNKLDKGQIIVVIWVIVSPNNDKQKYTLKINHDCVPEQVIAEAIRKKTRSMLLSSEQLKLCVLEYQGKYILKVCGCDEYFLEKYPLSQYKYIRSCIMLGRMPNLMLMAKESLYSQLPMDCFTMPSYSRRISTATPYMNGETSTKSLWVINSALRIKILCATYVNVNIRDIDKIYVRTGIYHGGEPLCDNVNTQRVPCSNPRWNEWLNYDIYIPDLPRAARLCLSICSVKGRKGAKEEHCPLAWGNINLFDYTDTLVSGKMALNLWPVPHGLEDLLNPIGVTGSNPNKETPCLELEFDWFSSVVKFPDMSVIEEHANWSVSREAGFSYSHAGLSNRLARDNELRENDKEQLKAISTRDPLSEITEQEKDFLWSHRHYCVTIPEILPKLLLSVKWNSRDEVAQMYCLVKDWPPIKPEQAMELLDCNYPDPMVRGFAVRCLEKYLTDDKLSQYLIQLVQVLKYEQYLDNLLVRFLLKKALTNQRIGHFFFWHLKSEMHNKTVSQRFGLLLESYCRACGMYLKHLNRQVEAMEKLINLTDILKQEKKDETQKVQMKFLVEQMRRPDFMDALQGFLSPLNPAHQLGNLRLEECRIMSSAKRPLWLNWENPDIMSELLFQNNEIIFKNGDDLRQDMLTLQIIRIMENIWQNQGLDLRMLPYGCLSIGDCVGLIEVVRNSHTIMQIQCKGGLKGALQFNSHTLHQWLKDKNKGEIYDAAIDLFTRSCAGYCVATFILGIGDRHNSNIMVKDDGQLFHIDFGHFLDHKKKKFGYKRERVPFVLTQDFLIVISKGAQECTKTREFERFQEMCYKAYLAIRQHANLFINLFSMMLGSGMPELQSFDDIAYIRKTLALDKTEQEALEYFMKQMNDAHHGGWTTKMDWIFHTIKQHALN

N#CCc1ccc(Nc2ncnc3ccc(-c4cncc5ccccc45)cc23)cc1
Activity [1]: 42%
Activity [2]: 26%
Activity [3]: 42%
Activity [4]: 18%
Activity [5]: Non-Toxic
Activity [6]: 10%
GI50 [7]: 189 µM
GI50 [8]: 28 µM
Activity [9]: 8%
Activity [10]: 21.42 g

N#CCc1ccc(Nc2ncnc3ccc(-c4ccc5[nH]ccc5c4)cc23)cc1
inhibition in vivo at 15 mg/kg [11]: 34.3%
inhibition [12]: 80%
Activity [13]: 23.8 g
Activity [14]: Non-Toxic
Activity [15]: 6%
Activity [16]: 20.57 g
Activity [17]: 53%
Activity [18]: Non-Toxic
Activity [19]: 15%
Activity [20]: 7%
Activity [21]: 51%
Activity [22]: 20.61 g
Activity [23]: 40%
Activity [24]: 21 g
Activity [25]: 7%
